{"source": "ChEMBL document CHEMBL1133219", "about": "“Design and evaluation of dihydroisoquinolines as potent and orally bioavailable human cytomegalovirus inhibitors” (Bioorg Med Chem Lett, 2000)", "key": {"[1]": {"tested_on": "Hs68", "assay": "Cytotoxic activity in Hs 68 cell line by inhibition of cell proliferation", "format": "functional", "conditions": "Homo sapiens"}, "[2]": {"tested_on": "Human betaherpesvirus 5", "assay": "Antiviral activity determined against human cytomegalovirus (HCMV) in Hs 68 cell line by plaque reduction assay", "format": "functional, organism-based", "conditions": "Human betaherpesvirus 5, Hs68"}, "[3]": {"tested_on": "Mus musculus", "assay": "The area under concentration-time curve(AUC) was determined at 5 mg/kg of compound dose, administered intravenously in mice", "format": "ADME, organism-based", "set-up": "dose 5 mg/kg, route intravenous", "conditions": "in vivo, iv", "method_in_brief": "(§1)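 Mice dosed po or iv, and plasma sampled over time. Non-compartmental analysis of mean plasma concentrations gave Cmax, AUC and t1/2. AUC taken by linear trapezoidal method from zero to last sample, extrapolated to infinity with terminal slope λz. t1/2 = 0.693/λz. Mean of triplicates (SD<8%).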"}, "[4]": {"tested_on": "Mus musculus", "assay": "The area under concentration-time curve(AUC) was determined at 50 mg/kg of compound dose, administered perorally in mice", "format": "ADME, organism-based", "set-up": "dose 50 mg/kg, route oral", "conditions": "in vivo, po", "method_in_brief": "as §1"}, "[5]": {"assay": "Pharmacokinetic studies were carried out in vivo after administration of compound at 50 mg/kg perorally in mice", "format": "ADME, organism-based", "set-up": "dose 50 mg/kg, route oral", "conditions": "mouse, po", "method_in_brief": "as §1"}, "[6]": {"assay": "(§2) Half life was evaluated at 50 mg/kg of compound dose, administered perorally in mice", "format": "ADME, organism-based", "set-up": "dose 50 mg/kg, route oral", "conditions": "mouse, in vivo, po", "method_in_brief": "(§3)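 Mouse PK with plasma levels after oral dosing. Mean plasma data analysed non-compartmentally. Terminal slope (λz) obtained from the concentration-time curve, and t1/2 taken as 0.693/λz. Data are means of triplicates (SD<8%).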"}, "[7]": {"assay": "Pharmacokinetic studies were carried out in vivo after administration of compound at 5 mg/kg intravenously in mice", "format": "ADME, organism-based", "set-up": "dose 5 mg/kg, route intravenous", "conditions": "mouse, iv", "method_in_brief": "as §1"}, "[8]": {"tested_on": "Mus musculus", "assay": "The area under concentration-time curve(AUC) was determined at 5 mg/kg of compound dose, administered perorally in mice", "format": "ADME, organism-based", "set-up": "dose 5 mg/kg, route oral", "conditions": "in vivo, po", "method_in_brief": "as §1"}, "[9]": {"tested_on": "Mus musculus", "assay": "The area under concentration-time curve(AUC) was determined at 50 mg/kg of compound dose, administered intravenously in mice", "format": "ADME, organism-based", "set-up": "dose 50 mg/kg, route intravenous", "conditions": "in vivo, iv", "method_in_brief": "as §1"}, "[10]": {"assay": "Pharmacokinetic studies were carried out in vivo after administration of compound at 5 mg/kg perorally in mice", "format": "ADME, organism-based", "set-up": "dose 5 mg/kg, route oral", "conditions": "mouse, po", "method_in_brief": "as §1"}, "[11]": {"assay": "Pharmacokinetic studies were carried out in vivo after administration of compound at 50 mg/kg intravenously in mice", "format": "ADME, organism-based", "set-up": "dose 50 mg/kg, route intravenous", "conditions": "mouse, iv", "method_in_brief": "as §1"}, "[12]": {"assay": "Percent oral bioavailability was determined after administration of compound at 5 mg/kg perorally in mice", "format": "ADME, organism-based", "conditions": "mouse, in vivo, read-out: BA", "method_in_brief": "(§4)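 Mouse PK comparing oral and intravenous dosing. AUC estimated by linear trapezoid from time zero to last sample, extrapolated to infinity via terminal slope. Oral bioavailability calculated as AUCpo,0-∞/AUCiv,0-∞ at the corresponding dose. Mean of triplicate data (SD<8%).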"}, "[13]": {"assay": "Percent oral bioavailability was determined after administration of compound at 50 mg/kg perorally in mice", "format": "ADME, organism-based", "conditions": "mouse, in vivo, read-out: BA", "method_in_brief": "as §4"}, "[14]": {"assay": "Half life was evaluated at 5 mg/kg of compound dose, administered perorally in mice", "format": "ADME, organism-based", "set-up": "dose 5 mg/kg, route oral", "conditions": "mouse, in vivo, po", "method_in_brief": "as §3"}, "[15]": {"tested_on": "Mus musculus", "assay": "as §2", "format": "ADME, organism-based", "set-up": "dose 50 mg/kg, route oral", "conditions": "in vivo, po", "method_in_brief": "as §3"}, "[16]": {"tested_on": "Mus musculus", "assay": "Half life was evaluated at 5 mg/kg of compound dose, administered intravenously in mice", "conditions": "in vivo, iv"}}}
{"compound": "COc1ccccc1CNC(=O)c1ccc2c(Br)nccc2n1", "values": [{"measurement": "CC50", "setting": "[1]", "result": "~25", "unit": "µg/mL"}, {"measurement": "IC50", "setting": "[2]", "result": "> 25", "unit": "µg/mL"}]}
{"compound": "COc1ccccc1CNC(=O)c1ccc2c(C)nccc2n1", "values": [{"measurement": "CC50", "setting": "[1]", "result": "> 25", "unit": "µg/mL"}, {"measurement": "IC50", "setting": "[2]", "result": "> 10", "unit": "µg/mL"}]}
{"compound": "COc1ccccc1CNC(=O)c1ccc2c(Cl)nccc2n1", "values": [{"measurement": "CC50", "setting": "[1]", "result": "~3.2", "unit": "µg/mL"}, {"measurement": "IC50", "setting": "[2]", "result": "> 10", "unit": "µg/mL"}]}
{"compound": "O=C(NCCc1cccs1)C1=Cc2ccncc2CC1", "values": [{"measurement": "CC50", "setting": "[1]", "result": 15, "unit": "µg/mL"}, {"measurement": "IC50", "setting": "[2]", "result": 0.17, "unit": "µg/mL"}]}
{"compound": "O=C(NCCc1ccccc1)C1=Cc2ccncc2CC1", "values": [{"measurement": "CC50", "setting": "[1]", "result": 25, "unit": "µg/mL"}, {"measurement": "IC50", "setting": "[2]", "result": 0.71, "unit": "µg/mL"}]}
{"compound": "CC(C)Oc1ccccc1CNC(=O)C1=Cc2ccncc2CC1", "values": [{"measurement": "CC50", "setting": "[1]", "result": 12.5, "unit": "µg/mL"}, {"measurement": "IC50", "setting": "[2]", "result": 0.68, "unit": "µg/mL"}]}
{"compound": "COc1ccccc1CNC(=O)C1=Cc2ccncc2CC1", "values": [{"measurement": "AUC", "setting": "[3]", "result": 57, "unit": "ug m-1 min-1"}, {"measurement": "AUC", "setting": "[4]", "result": 734, "unit": "ug m-1 min-1"}, {"measurement": "Cmax", "setting": "[5]", "result": 12500, "unit": "ng/mL"}, {"measurement": "CC50", "setting": "[1]", "result": "> 50", "unit": "µg/mL"}, {"measurement": "IC50", "setting": "[2]", "result": 0.64, "unit": "µg/mL"}, {"measurement": "half-life", "setting": "[6]", "result": 42.3, "unit": "min"}, {"measurement": "Cmax", "setting": "[7]", "result": 6940, "unit": "ng/mL"}]}
{"compound": "O=C(NCCc1c[nH]c2ccccc12)C1=Cc2ccncc2CC1", "values": [{"measurement": "AUC", "setting": "[3]", "result": 94, "unit": "ug m-1 min-1"}, {"measurement": "AUC", "setting": "[8]", "result": 21, "unit": "ug m-1 min-1"}, {"measurement": "AUC", "setting": "[9]", "result": 2914, "unit": "ug m-1 min-1"}, {"measurement": "AUC", "setting": "[4]", "result": 1762, "unit": "ug m-1 min-1"}, {"measurement": "Cmax", "setting": "[10]", "result": 600, "unit": "ng/mL"}, {"measurement": "Cmax", "setting": "[11]", "result": 57800, "unit": "ng/mL"}, {"measurement": "Cmax", "setting": "[5]", "result": 15100, "unit": "ng/mL"}, {"measurement": "bioavailability", "setting": "[12]", "result": 22.5, "unit": "%"}, {"measurement": "bioavailability", "setting": "[13]", "result": 60.4, "unit": "%"}, {"measurement": "half-life", "setting": "[14]", "result": 15.2, "unit": "min"}, {"measurement": "CC50", "setting": "[1]", "result": 5, "unit": "µg/mL"}, {"measurement": "IC50", "setting": "[2]", "result": 0.1, "unit": "µg/mL"}, {"measurement": "half-life", "setting": "[6]", "result": 72.5, "unit": "min"}, {"measurement": "T1/2", "setting": "[15]", "result": 43.9, "unit": "min"}, {"measurement": "Cmax", "setting": "[7]", "result": 5560, "unit": "ng/mL"}, {"measurement": "T1/2", "setting": "[16]", "result": 14.2, "unit": "min"}]}
{"compound": "COc1ccc(OC)c(CCNC(=O)C2=Cc3ccncc3CC2)c1", "values": [{"measurement": "CC50", "setting": "[1]", "result": "> 50", "unit": "µg/mL"}, {"measurement": "IC50", "setting": "[2]", "result": 0.23, "unit": "µg/mL"}]}
{"compound": "COc1ccccc1CNC(=O)c1ccc2c(F)nccc2n1", "values": [{"measurement": "CC50", "setting": "[1]", "result": "~10", "unit": "µg/mL"}, {"measurement": "IC50", "setting": "[2]", "result": "~10", "unit": "µg/mL"}]}
{"compound": "COc1ccccc1CNC(=O)c1ccc2c(N)nccc2n1", "values": [{"measurement": "CC50", "setting": "[1]", "result": "~12.5", "unit": "µg/mL"}, {"measurement": "IC50", "setting": "[2]", "result": "~10", "unit": "µg/mL"}]}
{"compound": "COc1ccccc1CNC(=O)c1ccc2c(OC)nccc2n1", "values": [{"measurement": "CC50", "setting": "[1]", "result": "> 50", "unit": "µg/mL"}, {"measurement": "IC50", "setting": "[2]", "result": "> 25", "unit": "µg/mL"}]}
{"compound": "COc1ccccc1CCNC(=O)C1=Cc2ccncc2CC1", "values": [{"measurement": "CC50", "setting": "[1]", "result": "> 25", "unit": "µg/mL"}, {"measurement": "IC50", "setting": "[2]", "result": 10, "unit": "µg/mL"}]}
{"compound": "COc1ccccc1CNC(=O)C1CCc2cnccc2C1", "note": "(centres undefined)", "values": [{"measurement": "CC50", "setting": "[1]", "result": 100, "unit": "µg/mL"}, {"measurement": "IC50", "setting": "[2]", "result": 25, "unit": "µg/mL"}]}
{"compound": "COc1ccccc1CNC(=O)c1ccc2c[n+]([O-])ccc2n1", "values": [{"measurement": "CC50", "setting": "[1]", "result": 100, "unit": "µg/mL"}, {"measurement": "IC50", "setting": "[2]", "result": "> 25", "unit": "µg/mL"}]}
